Measurements reported in ChEMBL document CHEMBL2331220, “Benzimidazole clubbed with triazolo-thiadiazoles and triazolo-thiadiazines: new anticancer agents” (2013).

What was measured:
Type in all cases: functional
UO-31 [1] = test: Cytotoxicity against human UO31 cells assessed as cell growth at 10 uM after 48 hrs by SRB assay relative to control; conditions: UO-31, 48 h, read-out: Activity
Procedure, shortened: (§1)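 NCI single-dose primary screen: compound added at 1 × 10⁻⁵ M, cultures incubated 48 h. Protein stained with sulforhodamine B. Result given as percent growth of treated cells relative to untreated controls, where negative values mean cell kill.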

UO-31 [2] = test: Growth inhibition of human UO31 cells at 10 uM after 48 hrs by SRB assay relative to control; conditions: UO-31, 48 h, read-out: GI; procedure, shortened: as §1
T47D = test: Cytotoxicity against human T47D cells assessed as cell growth at 10 uM after 48 hrs by SRB assay relative to control; conditions: read-out: Activity; procedure, shortened: as §1
HOP-62 [3] = test: Growth inhibition of human HOP62 cells at 10 uM after 48 hrs by SRB assay relative to control; conditions: HOP-62, 48 h, read-out: GI; procedure, shortened: as §1
HOP-62 [4] = test: Cytotoxicity against human HOP62 cells assessed as cell growth at 10 uM after 48 hrs by SRB assay relative to control; conditions: HOP-62, 48 h, read-out: Activity
Procedure, shortened: (§2)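 Single-dose NCI screen. Compound was added at 1 × 10^-5 M and cultures were incubated 48 h. End point was sulforhodamine B protein staining, reported as percent growth of treated cells versus untreated control cells.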

NCI-H522 [5] = test: Growth inhibition of human NCI-H522 cells at 10 uM after 48 hrs by SRB assay relative to control; conditions: NCI-H522, 48 h, read-out: GI; procedure, shortened: as §1
NCI-H522 [6] = test: Cytotoxicity against human NCI-H522 cells assessed as cell growth at 10 uM after 48 hrs by SRB assay relative to control; conditions: NCI-H522, 48 h, read-out: Activity; procedure, shortened: as §2
NCI-H322M = test: Cytotoxicity against human NCI-H322M cells assessed as cell growth at 10 uM after 48 hrs by SRB assay relative to control; conditions: read-out: Activity; procedure, shortened: as §2
IGROV-1 = test: Growth inhibition of human IGROV1 cells at 10 uM after 48 hrs by SRB assay relative to control; conditions: IGROV-1, 48 h, read-out: GI; procedure, shortened: as §1
HOP-92 = test: Cytotoxicity against human HOP92 cells assessed as cell growth at 10 uM after 48 hrs by SRB assay relative to control; conditions: HOP-92, 48 h, read-out: Activity; procedure, shortened: as §2
MCF7 [7] = test: Growth inhibition of human MCF7 cells at 10 uM after 48 hrs by SRB assay relative to control; conditions: MCF7, 48 h, read-out: GI; procedure, shortened: as §1
MCF7 [8] = test: Cytotoxicity against human MCF7 cells assessed as cell growth at 10 uM after 48 hrs by SRB assay relative to control; conditions: MCF7, 48 h, read-out: Activity; procedure, shortened: as §2

Compound | growth at 10 µM (UO-31 [1]) [%] | also measured
COc1ccc(-c2nn3c(CCC(=O)c4nc5ccccc5[nH]4)nnc3s2)cc1 | 69.6 | 
O=C(CCc1nnc2sc(-c3ccc(O)cc3)nn12)c1nc2ccccc2[nH]1 | 67.7 | inhibition of growth at 10 µM (UO-31 [2]): ≤ 32%
O=C(CCc1nnc2sc(CCl)nn12)c1nc2ccccc2[nH]1 | 83.9 | 
NCCCc1nn2c(CCC(=O)c3nc4ccccc4[nH]3)nnc2s1 | 73.8 | 
O=C(CCc1nnc2sc(S)nn12)c1nc2ccccc2[nH]1 | 76.6 | 
O=C(CCc1nnc2sc(Nc3ccc(Cl)cc3)nn12)c1nc2ccccc2[nH]1 | 64.2 | inhibition of growth at 10 µM (UO-31 [2]): ≤ 32%
NC1=Nn2c(CCC(=O)c3nc4ccccc4[nH]3)nnc2SC1 | 80.4 | 
O=C(CCc1nnc2n1N=C(O)CS2)c1nc2ccccc2[nH]1 | 79.8 | 
CCOC1=Nn2c(CCC(=O)c3nc4ccccc4[nH]3)nnc2SC1 | 80.3 | 
O=C(CCc1nnc2n1N=C(Cl)CS2)c1nc2ccccc2[nH]1 | 78.9 | 
Cc1nn2c(CCC(=O)c3nc4ccccc4[nH]3)nnc2s1 |  | growth at 10 µM (T47D): 84.2%
O=C(CCc1nnc2sc(CCCl)nn12)c1nc2ccccc2[nH]1 | 80.1 | 
CCOc1nn2c(CCC(=O)c3nc4ccccc4[nH]3)nnc2s1 |  | inhibition of growth at 10 µM (HOP-62 [3]): ≤ 32%; growth at 10 µM (HOP-62 [4]): 28.7%
O=C(CCc1nnc2sc(C(c3ccccc3)c3ccccc3)nn12)c1nc2ccccc2[nH]1 |  | inhibition of growth at 10 µM (NCI-H522 [5]): ≤ 32%; growth at 10 µM (NCI-H522 [6]): 30.2%
N#CCc1nn2c(CCC(=O)c3nc4ccccc4[nH]3)nnc2s1 | 75.5 | 
C=Cc1nn2c(CCC(=O)c3nc4ccccc4[nH]3)nnc2s1 | 76.2 | 
O=C(CCc1nnc2sc(-c3ccccc3S)nn12)c1nc2ccccc2[nH]1 |  | growth at 10 µM (NCI-H322M): 73.9%
C/C=C\c1nn2c(CCC(=O)c3nc4ccccc4[nH]3)nnc2s1 | 54.9 | inhibition of growth at 10 µM (IGROV-1): ≤ 32%
O=C(CCc1nnc2sc(-c3ccccc3O)nn12)c1nc2ccccc2[nH]1 | 51.3 | inhibition of growth at 10 µM (IGROV-1): ≤ 32%
O=C(CCc1nnc2sc(CS)nn12)c1nc2ccccc2[nH]1 | 79.4 | 
O=C(CCc1nnc(S)o1)c1nc2ccccc2[nH]1 |  | growth at 10 µM (HOP-92): 69.4%
Nc1ccccc1-c1nn2c(CCC(=O)c3nc4ccccc4[nH]3)nnc2s1 |  | inhibition of growth at 10 µM (MCF7 [7]): ≤ 32%; growth at 10 µM (MCF7 [8]): 62%
O=C(CCc1nnc2sc(Cc3ccccc3Cl)nn12)c1nc2ccccc2[nH]1 | 63 | inhibition of growth at 10 µM (UO-31 [2]): ≤ 32%
O=C(CCc1nnc2sc(COc3ccccc3)nn12)c1nc2ccccc2[nH]1 | 64.3 | inhibition of growth at 10 µM (UO-31 [2]): ≤ 32%
